Assay [1] addresses T1, 2-C-methyl-D-erythritol 2,4-cyclodiphosphate synthase (Escherichia coli (strain K12)) (UniProt P62617).
T1 sequence (whole entry): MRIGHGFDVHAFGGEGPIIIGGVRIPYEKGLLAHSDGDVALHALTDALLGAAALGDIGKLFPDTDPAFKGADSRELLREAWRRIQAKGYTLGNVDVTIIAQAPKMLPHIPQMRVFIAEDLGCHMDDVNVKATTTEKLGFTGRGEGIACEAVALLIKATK
Nature of the assay: Inhibition of Escherichia coli IspF-MEP complex at 700 uM by HPLC based […] formation assay. In short, it runs like this: (§1)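 E. coli IspF alone or preformed IspF–MEP complex was incubated with 100 µM CDPME2P substrate. Test agents were present at 1000 µM or 700 µM, either without or after a 30 min pre-incubation. The rate of CMP formation was compared with a no-compound control run under the same pre-incubation; residual activity was taken after pre-incubation.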
A general note: Cyclic AMP is a second messenger, typically raised through Gs and lowered through Gi signalling.

The target in assay [2] is T2, 2-C-methyl-D-erythritol 2,4-cyclodiphosphate synthase (Escherichia coli (strain K12), UniProt P62617).
T2 sequence (P62617 whole entry): T1 sequence (whole entry)
The assay can be described thus: Inhibition of Escherichia coli IspF by HPLC based […] formation assay.

Assay [3] concerns the target T1, 2-C-methyl-D-erythritol 2,4-cyclodiphosphate synthase (Escherichia coli (strain K12)). Nature of the assay: Activation of Escherichia coli IspF-MEP complex assessed as increase in rate of […] formation at 100 uM by HPLC based […] formation assay relative to untreated control.
For assay [4] the target is unchanged. The assay can be described thus: Activation of Escherichia coli IspF-MEP complex assessed as increase in rate of […] formation at 100 uM pre-incubated for 30 mins by HPLC based […] formation assay relative to untreated control.
The target is the same in assay [5]. The assay can be described thus: Activation of Escherichia coli IspF assessed as increase in rate of […] formation at 100 uM pre-incubated for 30 mins by HPLC based […] formation assay relative to untreated control.
Assay [6] shares this target. The assay can be described thus: Activation of Escherichia coli IspF assessed as residual enzyme activity at 500 uM pre-incubated for 30 mins by HPLC based CMP formation assay.
Assay [7] has the same target. The assay can be described thus: Activation of Escherichia coli IspF-MEP complex assessed as increase in rate of […] formation at 1000 uM pre-incubated for 30 mins by HPLC based […] formation assay relative to untreated control. In short, it runs like this: as §1
Assay [8] has the same target. The assay can be described thus: Activation of Escherichia coli IspF-MEP complex assessed as increase in rate of […] formation at 1000 uM by HPLC based […] formation assay relative to untreated control. The method in brief:
as §1

Assay [9] has the same target. The assay can be described thus: Activation of Escherichia coli IspF assessed as increase in rate of […] formation at 1000 uM pre-incubated for 30 mins by HPLC based […] formation assay relative to untreated control. In short, it runs like this: as §1
Assay [10] has the same target. The assay can be described thus: Activation of Escherichia coli IspF assessed as assessed as residual enzyme activity at 1000 uM pre-incubated for 30 mins by HPLC based […] formation assay relative to untreated control. The method in brief: as §1
For assay [11] the target is unchanged. Nature of the assay: Activation of Escherichia coli IspF assessed as increase in rate of […] formation at 1000 uM by HPLC based […] formation assay relative to untreated control. The method in brief:
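IspF activity was read as the rate of CMP formation from 100 µM CDPME2P, with the test compound at 1000 µM. The rate is expressed relative to a control run without compound.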

The target is the same in assay [12]. The assay can be described thus: Inhibition of Escherichia coli IspF-MEP complex at 700 uM pre-incubated for 30 mins by HPLC based […] formation assay relative to untreated control. The method in brief: as §1
Assay [13] deals with T2, 2-C-methyl-D-erythritol 2,4-cyclodiphosphate synthase. The assay can be described thus: Inhibition of Escherichia coli IspF-MEP complex by HPLC based […] formation assay.
Assay [14] deals with T1, 2-C-methyl-D-erythritol 2,4-cyclodiphosphate synthase (Escherichia coli (strain K12)). The assay can be described thus: Inhibition of Escherichia coli IspF-MEP complex at 100 uM pre-incubated for 30 mins by HPLC based […] formation assay.
Assay [15] shares this target. Nature of the assay: Inhibition of Escherichia coli IspF at 500 uM by HPLC based CMP formation assay.
Assay [16] has the same target. The assay can be described thus: Inhibition of Escherichia coli IspF-MEP complex at 500 uM by HPLC based CMP formation assay. The settings on record: TDE = time-dependent effect.

Active and inactive are the calls of the source. No cut-off for these calls is given here.

As a reminder, the inhibition is how much of the control response was suppressed. As a reminder, the IC50 is the midpoint of a concentration-inhibition curve. The low end stands for inhibition by little substance, the high end for a need for much substance.

`Nc1ccn([C@@H]2O[C@H](COP(=O)(O)OP(=O)(O)O)[C@@H](O)[C@H]2O)c(=O)n1`: the inhibition entry in assay [1] is “inactive”. In addition, the IC50 in assay [2] was 768 µM.
For the compound `C[C@](O)(CO)[C@H](O)COP(=O)(O)OP(=O)(O)OC[C@H]1O[C@@H](n2ccc(N)nc2=O)[C@H](O)[C@@H]1O`, the outcome in assay [3], in assay [4], in assay [5] and in assay [6] was inactive.
`C[C@](O)(CO)[C@H](O)COP(=O)(O)CP(=O)(O)O`: the outcome in assay [7] and in [8] was inactive. In addition, the fold change (FC) turned out to be 8.7 in assay [9] and 1.8 in assay [11]. Besides, the Activity in [10] worked out at 54%.
With `Nc1ccn([C@@H]2O[C@H](COP(=O)(O)CP(=O)(O)O)[C@@H](O)[C@H]2O)c(=O)n1`, the inhibition in [12] was 74%; in assay [1], 69%. Further, the values for the IC50 in assay [13] and in assay [2] were 343 µM and 797 µM, respectively.
Turning to `C[C@](O)(CO)[C@H](O)COP(=O)(O)CP(=O)(O)OC[C@H]1O[C@@H](n2ccc(N)nc2=O)[C@H](O)[C@@H]1O`, in assay [3], the result was Active. In addition, the fold change (FC) came to 1.3 in assay [4] and 2.2 in assay [5]. For the same compound, in [6], the outcome was inactive.
For `C[C@@](CO)(OP(=O)(O)O)[C@H](O)COP(=O)(O)CP(=O)(O)OC[C@H]1O[C@@H](n2ccc(N)nc2=O)[C@H](O)[C@@H]1O`, the fold change (FC) in [5] amounted to 7.6. Further, the inhibition in [14] was 37%; in assay [16], “tde”. In assay [15], the inhibition result is “inactive”. Besides, the Activity in assay [6] is 60%.
